Measured values: ChEMBL document CHEMBL4680175, “Sulfonamide-based ring-fused analogues for CAN508 as novel carbonic anhydrase inhibitors endowed with antitumor activity: Design, synthesis, and in vitro biological evaluation” (Eur J Med Chem, 2020)
The source made the active and inactive calls. The calls are words filed in the database; no cut-off is given here.

Tests used:
[1] = target: Carbonic anhydrase 1 (Homo sapiens, UniProt P00915); assay: Inhibition of recombinant human carbonic anhydrase 1 preincubated with enzyme for 15 mins by phenol red dye based stopped flow CO2 hydrase assay
Sequence of Carbonic anhydrase 1 (P00915 whole entry): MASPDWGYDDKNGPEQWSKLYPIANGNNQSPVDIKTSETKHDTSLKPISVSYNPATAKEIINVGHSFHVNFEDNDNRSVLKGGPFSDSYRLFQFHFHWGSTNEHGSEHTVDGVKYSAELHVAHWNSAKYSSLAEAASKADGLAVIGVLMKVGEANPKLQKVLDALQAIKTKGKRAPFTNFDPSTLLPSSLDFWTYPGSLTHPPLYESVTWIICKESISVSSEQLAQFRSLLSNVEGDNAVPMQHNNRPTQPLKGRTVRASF

[2] = target: Carbonic anhydrase 9 (Homo sapiens, UniProt Q16790); assay: Inhibition of recombinant human carbonic anhydrase 9 preincubated with enzyme for 15 mins by phenol red dye based stopped flow CO2 hydrase assay
[3] = target: Carbonic anhydrase 12 (Homo sapiens, UniProt O43570); assay: Inhibition of recombinant human carbonic anhydrase 12 preincubated with enzyme for 15 mins by phenol red dye based stopped flow CO2 hydrase assay
Sequence of Carbonic anhydrase 12 (O43570 whole entry): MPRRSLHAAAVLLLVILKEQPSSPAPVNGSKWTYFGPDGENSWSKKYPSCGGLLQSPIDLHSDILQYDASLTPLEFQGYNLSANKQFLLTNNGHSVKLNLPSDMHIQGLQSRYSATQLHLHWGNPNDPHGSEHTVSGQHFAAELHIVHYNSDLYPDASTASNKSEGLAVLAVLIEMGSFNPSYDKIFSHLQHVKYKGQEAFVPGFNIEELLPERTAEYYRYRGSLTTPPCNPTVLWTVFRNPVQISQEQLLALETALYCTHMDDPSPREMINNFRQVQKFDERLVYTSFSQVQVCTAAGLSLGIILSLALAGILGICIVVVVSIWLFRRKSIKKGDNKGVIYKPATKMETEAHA

[4] = target: Cyclin-dependent kinase 2/cyclin E1 (Homo sapiens, UniProt P24941); assay: Inhibition of CDK2/cyclin E (unknown origin) expressed in baculovirus infected Sf21 insect cells using histone H1 as substrate in presence of [gamma33P]ATP
[5] = target: CDK9/cyclin T1 (Homo sapiens, UniProt P50750); assay: Inhibition of human full-length N-terminal GST/His6-tagged CDK9 (1 to 372 residues)/His6-tagged Cyclin-T1 (1 to 726 residues) expressed in sf9 cells using (YSPTSPS)2KK peptide as substrate in presence of [gamma33P]ATP
Sequence of CDK9/cyclin T1 (O60563 whole entry, the tested form may be a part): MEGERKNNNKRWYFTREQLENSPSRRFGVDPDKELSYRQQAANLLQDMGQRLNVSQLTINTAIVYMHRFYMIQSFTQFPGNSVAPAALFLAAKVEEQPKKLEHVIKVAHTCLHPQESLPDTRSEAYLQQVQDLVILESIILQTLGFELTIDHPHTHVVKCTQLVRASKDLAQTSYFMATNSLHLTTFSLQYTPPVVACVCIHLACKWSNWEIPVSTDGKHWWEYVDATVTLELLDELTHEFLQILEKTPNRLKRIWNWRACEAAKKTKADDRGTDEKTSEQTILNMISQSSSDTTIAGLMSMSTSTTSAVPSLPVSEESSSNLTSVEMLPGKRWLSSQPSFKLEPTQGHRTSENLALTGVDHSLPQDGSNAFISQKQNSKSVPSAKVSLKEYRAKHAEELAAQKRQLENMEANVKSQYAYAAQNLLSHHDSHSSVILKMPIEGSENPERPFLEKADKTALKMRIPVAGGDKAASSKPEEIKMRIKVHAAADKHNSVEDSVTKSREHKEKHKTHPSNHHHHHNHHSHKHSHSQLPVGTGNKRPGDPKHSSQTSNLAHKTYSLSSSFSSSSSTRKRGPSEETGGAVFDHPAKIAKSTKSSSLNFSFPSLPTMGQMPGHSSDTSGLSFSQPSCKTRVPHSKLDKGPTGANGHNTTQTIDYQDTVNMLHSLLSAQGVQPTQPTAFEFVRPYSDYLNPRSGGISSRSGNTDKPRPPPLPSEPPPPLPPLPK
Sequence of CDK9/cyclin T1 (P50750 whole entry, the tested form may be a part): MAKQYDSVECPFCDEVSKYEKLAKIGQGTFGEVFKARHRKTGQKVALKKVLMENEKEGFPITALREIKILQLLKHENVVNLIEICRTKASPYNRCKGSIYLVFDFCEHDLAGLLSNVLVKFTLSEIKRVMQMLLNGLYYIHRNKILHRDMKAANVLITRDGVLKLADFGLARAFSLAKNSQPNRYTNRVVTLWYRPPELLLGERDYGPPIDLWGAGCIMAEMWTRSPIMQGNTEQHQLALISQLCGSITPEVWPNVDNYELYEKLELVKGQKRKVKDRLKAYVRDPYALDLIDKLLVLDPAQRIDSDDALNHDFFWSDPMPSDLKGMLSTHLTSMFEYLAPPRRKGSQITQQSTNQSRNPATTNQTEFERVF

[6] = system: K562; assay: Antitumor activity against human K562 cells assessed as cell growth inhibition at 10 uM incubated for 48 hrs by sulforhodamine B assay; assay type: functional; details: read-out: GI
Method in brief: (§1)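 NCI Drug Evaluation Branch protocol: primary single-dose screen at 10 μM across a 57-line human cancer panel. Drug exposure is 48 h. Cell growth and viability are read by sulforhodamine B assay. Data are given as a mean graph of percent growth of treated cells and reported as percentage growth inhibition (GI%).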

[7] = system: MOLT-4; assay: Antitumor activity against human MOLT4 cells assessed as cell growth inhibition at 10 uM incubated for 48 hrs by sulforhodamine B assay; assay type: functional; details: read-out: GI; method in brief: as §1
[8] = system: RPMI-8226; assay: Antitumor activity against human RPMI8226 cells assessed as cell growth inhibition at 10 uM incubated for 48 hrs by sulforhodamine B assay; assay type: functional; details: read-out: GI; method in brief: as §1
[9] = system: HOP-62; assay: Antitumor activity against human HOP62 cells assessed as cell growth inhibition at 10 uM incubated for 48 hrs by sulforhodamine B assay; assay type: functional; details: read-out: GI; method in brief: as §1
[10] = system: HOP-92; assay: Antitumor activity against human HOP92 cells assessed as cell growth inhibition at 10 uM incubated for 48 hrs by sulforhodamine B assay; assay type: functional; details: read-out: GI; method in brief: as §1
[11] = system: NCI-H226; assay: Antitumor activity against human NCI-H226 assessed as cell growth inhibition at 10 uM incubated for 48 hrs by sulforhodamine B assay; assay type: functional; details: read-out: GI; method in brief: as §1
[12] = system: NCI-H322M; assay: Antitumor activity against human NCI-H322M cells assessed as cell growth inhibition at 10 uM incubated for 48 hrs by sulforhodamine B assay; assay type: functional; details: read-out: GI; method in brief: as §1
[13] = system: NCI-H460; assay: Antitumor activity against human NCI-H460 cells assessed as cell growth inhibition at 10 uM incubated for 48 hrs by sulforhodamine B assay; assay type: functional; details: read-out: GI; method in brief: as §1
[14] = system: NCI-H522; assay: Antitumor activity against human NCI-H522 cells assessed as cell growth inhibition at 10 uM incubated for 48 hrs by sulforhodamine B assay; assay type: functional; details: read-out: GI; method in brief: as §1
[15] = system: HCT-116; assay: Antitumor activity against human HCT116 cells assessed as cell growth inhibition at 10 uM incubated for 48 hrs by sulforhodamine B assay; assay type: functional; details: read-out: GI; method in brief: as §1
[16] = system: KM12; assay: Antitumor activity against human KM12 cells assessed as cell growth inhibition at 10 uM incubated for 48 hrs by sulforhodamine B assay; assay type: functional; details: read-out: GI; method in brief: as §1
[17] = system: SF-268; assay: Antitumor activity against human SF268 cells assessed as cell growth inhibition at 10 uM incubated for 48 hrs by sulforhodamine B assay; assay type: functional; details: read-out: GI; method in brief: as §1
[18] = system: SF-539; assay: Antitumor activity against human SF539 cells assessed as cell growth inhibition at 10 uM incubated for 48 hrs by sulforhodamine B assay; assay type: functional; details: read-out: GI; method in brief: as §1
[19] = system: SNB-75; assay: Antitumor activity against human SNB-75 cells assessed as cell growth inhibition at 10 uM incubated for 48 hrs by sulforhodamine B assay; assay type: functional; details: read-out: GI
Method in brief: (§2)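 NCI one-dose screen: 57-cell-line panel exposed at 10 μM for 48 h, Drug Evaluation Branch protocol. Growth and viability read by sulforhodamine B; data given as percent growth inhibition from the mean-graph of percent growth of treated cells.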

[20] = system: U-251; assay: Antitumor activity against human U251 cells assessed as cell growth inhibition at 10 uM incubated for 48 hrs by sulforhodamine B assay; assay type: functional; details: read-out: GI; method in brief: as §2
[21] = system: LOX IMVI; assay: Antitumor activity against human LOX IMVI cells assessed as cell growth inhibition at 10 uM incubated for 48 hrs by sulforhodamine B assay; assay type: functional; details: read-out: GI; method in brief: as §1
[22] = system: Malme-3M; assay: Antitumor activity against human MALME-3M cells assessed as cell growth inhibition at 10 uM incubated for 48 hrs by sulforhodamine B assay; assay type: functional; details: read-out: GI; method in brief: as §1
[23] = system: CAKI-1; assay: Antitumor activity against human CAKI-1 cells assessed as cell growth inhibition at 10 uM incubated for 48 hrs by sulforhodamine B assay; assay type: functional; details: read-out: GI; method in brief: as §1
[24] = system: SK-MEL-2; assay: Antitumor activity against human SK-MEL-2 cells assessed as cell growth inhibition at 10 uM incubated for 48 hrs by sulforhodamine B assay; assay type: functional; details: read-out: GI; method in brief: as §1
[25] = system: SK-MEL-5; assay: Antitumor activity against human SK-MEL-5 cells assessed as cell growth inhibition at 10 uM incubated for 48 hrs by sulforhodamine B assay; assay type: functional; details: read-out: GI; method in brief: as §1
[26] = system: IGROV-1; assay: Antitumor activity against human IGROV1 cells assessed as cell growth inhibition at 10 uM incubated for 48 hrs by sulforhodamine B assay; assay type: functional; details: read-out: GI; method in brief: as §1
[27] = system: OVCAR-3; assay: Antitumor activity against human OVCAR-3 cells assessed as cell growth inhibition at 10 uM incubated for 48 hrs by sulforhodamine B assay; assay type: functional; details: read-out: GI; method in brief: as §1
[28] = system: OVCAR-8; assay: Antitumor activity against human OVCAR-8 cells assessed as cell growth inhibition at 10 uM incubated for 48 hrs by sulforhodamine B assay; assay type: functional; details: read-out: GI; method in brief: as §1
[29] = system: PC-3; assay: Antitumor activity against human PC-3 cells assessed as cell growth inhibition at 10 uM incubated for 48 hrs by sulforhodamine B assay; assay type: functional; details: read-out: GI; method in brief: as §1
[30] = system: RXF 393; assay: Antitumor activity against human RXF 393 cells assessed as cell growth inhibition at 10 uM incubated for 48 hrs by sulforhodamine B assay; assay type: functional; details: read-out: GI; method in brief: as §1
[31] = system: SN12C; assay: Antitumor activity against human SN12C cells assessed as cell growth inhibition at 10 uM incubated for 48 hrs by sulforhodamine B assay; assay type: functional; details: read-out: GI; method in brief: as §1
[32] = system: MCF7; assay: Antitumor activity against human MCF7 cells assessed as cell growth inhibition at 10 uM incubated for 48 hrs by sulforhodamine B assay; assay type: functional; details: read-out: GI; method in brief: as §1
[33] = system: MDA-MB-231; assay: Antitumor activity against human MDA-MB-231/ATCC cells assessed as cell growth inhibition at 10 uM incubated for 48 hrs by sulforhodamine B assay; assay type: functional; details: read-out: GI; method in brief: as §1
[34] = system: Hs-578T; assay: Antitumor activity against human HS 578T cells assessed as cell growth inhibition at 10 uM incubated for 48 hrs by sulforhodamine B assay; assay type: functional; details: read-out: GI; method in brief: as §1
[35] = system: BT-549; assay: Antitumor activity against human BT-549 cells assessed as cell growth inhibition at 10 uM incubated for 48 hrs by sulforhodamine B assay; assay type: functional; details: read-out: GI; method in brief: as §1
[36] = system: T47D; assay: Antitumor activity against human T-47D cells assessed as cell growth inhibition at 10 uM incubated for 48 hrs by sulforhodamine B assay; assay type: functional; details: read-out: GI; method in brief: as §2
[37] = system: MDA-MB-468; assay: Antitumor activity against human MDA-MB-468 cells assessed as cell growth inhibition at 10 uM incubated for 48 hrs by sulforhodamine B assay; assay type: functional; details: read-out: GI; method in brief: as §1
[38] = system: NCI/ADR-RES; assay: Antitumor activity against human NCI/ADR-RES cells assessed as cell growth inhibition at 10 uM incubated for 48 hrs by sulforhodamine B assay; assay type: functional, cell-based; method in brief: as §1

For Nc1nn2cc(-c3ccccc3)[nH]c2c1/N=N/c1ccc(S(N)(=O)=O)cc1, the Ki [1] was 957 nM, the Ki [2] was 38.1 nM and the Ki [3] was 30.6 nM. The IC50 [4] was > 25000 nM, the IC50 [5] was > 25000 nM and the inhibition of growth at 10 µM [6] was 67%. For the same compound, the inhibition of growth at 10 µM [7] was 86%, the inhibition of growth at 10 µM [8] was 94% and the inhibition of growth at 10 µM [9] was 58%. For the same compound, the inhibition of growth at 10 µM [10] was 74%, the inhibition of growth at 10 µM [11] was 47% and the inhibition of growth at 10 µM [12] was 63%. It also gave an inhibition of growth at 10 µM [13] of 80%, an inhibition of growth at 10 µM [14] of 69% and an inhibition of growth at 10 µM [15] of 77%. It also gave an inhibition of growth at 10 µM [16] of 67%, an inhibition of growth at 10 µM [17] of 63% and an inhibition of growth at 10 µM [18] of 80%. The inhibition of growth at 10 µM [19] was 99%, the inhibition of growth at 10 µM [20] was 61% and the inhibition of growth at 10 µM [21] was 83%. The inhibition of growth at 10 µM [22] was 74%, the inhibition of growth at 10 µM [23] was 96% and the inhibition of growth at 10 µM [24] was 68%. It also gave an inhibition of growth at 10 µM [25] of 73%, an inhibition of growth at 10 µM [26] of 85% and an inhibition of growth at 10 µM [27] of 53%. For the same compound, the inhibition of growth at 10 µM [28] was 63%, the inhibition of growth at 10 µM [29] was 68% and the inhibition of growth at 10 µM [30] was 93%. For the same compound, the inhibition of growth at 10 µM [31] was 80%, the inhibition of growth at 10 µM [32] was 54% and the inhibition of growth at 10 µM [33] was 80%. It also gave an inhibition of growth at 10 µM [34] of 95%, an inhibition of growth at 10 µM [35] of 41% and an inhibition of growth at 10 µM [36] of 57%. The inhibition of growth at 10 µM [37] was 67% and the Activity [38] was “inactive”.
